Holding throughout (format): cell-based
Series [1] addresses T1, Toll-like receptor 4 (Mus musculus, UniProt Q9QUK6).
T1 sequence (Q9QUK6 whole entry): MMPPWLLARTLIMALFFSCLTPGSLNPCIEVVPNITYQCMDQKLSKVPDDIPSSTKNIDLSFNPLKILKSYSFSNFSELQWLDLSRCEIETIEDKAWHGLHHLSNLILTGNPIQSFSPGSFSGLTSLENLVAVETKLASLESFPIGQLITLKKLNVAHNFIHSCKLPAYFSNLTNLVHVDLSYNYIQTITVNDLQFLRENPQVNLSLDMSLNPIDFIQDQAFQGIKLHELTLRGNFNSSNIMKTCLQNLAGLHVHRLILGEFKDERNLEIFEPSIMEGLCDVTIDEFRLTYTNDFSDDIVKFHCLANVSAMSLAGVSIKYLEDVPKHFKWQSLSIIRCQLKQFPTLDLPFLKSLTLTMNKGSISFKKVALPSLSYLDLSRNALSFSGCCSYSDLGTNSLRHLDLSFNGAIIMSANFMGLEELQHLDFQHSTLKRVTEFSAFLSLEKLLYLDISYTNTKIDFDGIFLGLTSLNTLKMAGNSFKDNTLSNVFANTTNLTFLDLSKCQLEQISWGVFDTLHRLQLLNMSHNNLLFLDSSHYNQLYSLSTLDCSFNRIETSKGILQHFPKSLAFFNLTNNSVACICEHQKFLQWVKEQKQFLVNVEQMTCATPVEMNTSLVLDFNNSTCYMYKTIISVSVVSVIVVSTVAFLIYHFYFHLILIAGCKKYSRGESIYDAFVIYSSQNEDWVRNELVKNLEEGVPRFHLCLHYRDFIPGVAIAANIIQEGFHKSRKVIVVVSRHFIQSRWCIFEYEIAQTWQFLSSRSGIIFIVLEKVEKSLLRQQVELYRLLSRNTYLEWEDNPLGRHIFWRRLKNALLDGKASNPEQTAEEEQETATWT
Description: Inhibition of TLR4 in LPS-stimulated mouse RAW264.7 cells assessed as reduction of NO production after 24 hrs. The gist of the method:
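RAW 264.7 cells at 7.5×10^4/well were incubated 24 h, moved to fresh RPMI 1640, treated with vehicle or compound, and stimulated with LPS 20 ng/mL for 24 h. Nitrite in the medium was reacted with 2,3-diaminonaphthalene (0.05 mg/mL in 0.62 M HCl) for 15 min in the dark, NaOH was added, and […] was read at 450 nm.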

Another series addresses TLR2/TLR6 (Mus musculus) (UniProt Q9QUN7+Q9EPW9). Briefly: Inhibition of TLR2/TLR6 in FSL1-stimulated mouse RAW264.7 cells at 0.6 uM after 24 hrs. The gist of the method: (§1)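 RAW 264.7 cells were stimulated with the TLR-selective ligand named in the line, in the presence or absence of compound (0.6 μM). NO was then measured by the nitrite protocol: 7.5×10^4 cells/well, RPMI 1640, 24 h. 2,3-diaminonaphthalene was added, then NaOH, and […] read at 450 nm. Mean ±SD of 3 experiments, each run in triplicate.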

Series [2] deals with T2, Toll-like receptor 4 (Mus musculus) (UniProt Q9QUK6).
T2 sequence (whole entry): T1 sequence (Q9QUK6 whole entry)
Description: (§2) Inhibition of TLR4 in LPS-stimulated mouse RAW264.7 cells assessed as reduction of TNFalpha production after 24 hrs by ELISA. The gist of the method: (§3)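 RAW 264.7 cells (5×10^5/well, 6-well plates) were treated with or without LPS and then with compound for 24 h. Culture supernatant was harvested and clarified, and TNF-α was measured by ELISA.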
A general note: ELISA stands for enzyme-linked immunosorbent assay.

Series [3] deals with T1, Toll-like receptor 4. The series is described as §2. The gist of the method:
as §3

Series [4] addresses T3, Toll-like receptor 3 (Mus musculus) (UniProt Q99MB1).
T3 sequence (whole entry): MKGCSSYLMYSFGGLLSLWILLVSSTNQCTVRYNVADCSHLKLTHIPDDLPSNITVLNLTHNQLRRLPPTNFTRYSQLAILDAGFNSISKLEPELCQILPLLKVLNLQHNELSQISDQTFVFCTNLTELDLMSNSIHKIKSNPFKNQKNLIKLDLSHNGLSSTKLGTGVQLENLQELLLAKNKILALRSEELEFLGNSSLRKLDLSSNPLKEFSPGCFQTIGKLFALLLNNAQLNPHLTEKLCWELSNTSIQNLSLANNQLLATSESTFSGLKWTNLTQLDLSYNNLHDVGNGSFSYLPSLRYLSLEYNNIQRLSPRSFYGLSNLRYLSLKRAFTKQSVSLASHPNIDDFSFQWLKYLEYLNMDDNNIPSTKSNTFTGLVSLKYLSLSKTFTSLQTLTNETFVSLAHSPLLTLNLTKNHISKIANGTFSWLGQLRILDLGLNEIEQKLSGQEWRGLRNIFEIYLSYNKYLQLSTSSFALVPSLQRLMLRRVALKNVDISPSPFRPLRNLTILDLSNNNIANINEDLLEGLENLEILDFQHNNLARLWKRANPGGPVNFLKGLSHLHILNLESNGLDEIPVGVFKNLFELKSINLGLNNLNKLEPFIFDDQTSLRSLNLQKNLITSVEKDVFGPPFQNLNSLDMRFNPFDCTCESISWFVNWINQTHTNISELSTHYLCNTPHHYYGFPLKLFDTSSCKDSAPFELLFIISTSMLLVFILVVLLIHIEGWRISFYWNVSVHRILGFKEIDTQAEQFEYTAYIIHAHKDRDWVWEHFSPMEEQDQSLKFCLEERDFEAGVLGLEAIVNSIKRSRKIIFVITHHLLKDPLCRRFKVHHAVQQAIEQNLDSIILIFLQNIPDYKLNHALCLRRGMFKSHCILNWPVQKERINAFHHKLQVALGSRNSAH
Briefly: Inhibition of TLR3 in poly(I:C)-stimulated mouse RAW264.7 cells at 0.6 uM after 24 hrs. The gist of the method:
as §1

Another series concerns RAW264.7. Briefly: Cytotoxicity against mouse RAW264.7 cells assessed as cell viability up to 10 uM after 24 hrs by WST-1 assay. Particulars: raw264.7, 24 h. The gist of the method:
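WST-1 viability assay: RAW 264.7 cells at 2×10^4 cells/well, cultured 24 h at 37°C, then moved to serum-free medium and treated with vehicle or compound (10 mM DMSO stocks) for 24 h. WST-1 reagent added for 30 min at 37°C; absorbance read at 490 nm.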

Series [5] deals with TLR7 and TLR8 (Mus musculus) (UniProt P58681+P58682). Description: Inhibition of TLR7/TLR8 in R848-stimulated mouse RAW264.7 cells at 0.6 uM after 24 hrs. The gist of the method: as §1
In series [6] the target is T2, Toll-like receptor 4 (Mus musculus). Briefly: Inhibition of TLR4 in LPS-stimulated mouse BV2 cells assessed as reduction of NF-kappaB activation after 24 hrs by Dual-GLO luciferase assay. As to conditions: BV-2. The gist of the method: (§4)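 BV-2 cells stably carrying an NF-κB dual-luciferase reporter were kept in DMEM/10% FBS with puromycin (3 μg/mL) and seeded at 1×10^4/well. After 24 h the medium was switched to Opti-MEM/0.5% FBS. Compound was added, followed by LPS 200 ng/mL for 24 h. Read-out was the Firefly/Renilla luciferase ratio (Dual-Glo).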

For series [7] the target is unchanged. Description: (§5) Inhibition of TLR4 in LPS-stimulated mouse RAW264.7 cells assessed as reduction of IL1-beta production after 24 hrs by ELISA. The gist of the method: (§6)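 RAW 264.7 cells (5×10^5/well, 6-well plates) were treated with or without LPS and then with compound for 24 h. Cells were lysed and IL-1β was measured in the lysate by ELISA, normalized to total protein.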

Series [8] has as its target T1, Toll-like receptor 4. The description is as §5. The gist of the method: as §6
Series [9] addresses Toll-like receptor 1/2 (Mus musculus) (UniProt Q9QUN7+Q9EPQ1). Briefly: Inhibition of TLR1/TLR2 in Pam3CSK4-stimulated mouse RAW264.7 cells at 0.6 uM after 24 hrs. The gist of the method:
as §1

In series [10] the target is T2, Toll-like receptor 4 (Mus musculus). Briefly: Inhibition of TLR4 in LPS-stimulated mouse RAW264.7 cells assessed as reduction of TNFalpha production at 3 to 10 uM after 24 hrs by ELISA. The gist of the method:
as §3

Series [11] has the same target. Briefly: Inhibition of TLR4 in LPS-stimulated mouse BV2 cells assessed as reduction of NF-kappaB activation up to 10 uM after 24 hrs by Dual-GLO luciferase assay. Particulars: BV-2. The gist of the method:
as §4

For series [12] the target is unchanged. Description: Inhibition of TLR4 in LPS-stimulated mouse RAW264.7 cells assessed as reduction of IL1-beta production at 3 to 10 uM after 24 hrs by ELISA. The gist of the method: as §6

pIC50: −log10 of the molar value. Calls of active or inactive are those of the source. The rule behind the calls is not given here. Bounds are passed on as bounds.

TLR7 and TLR8 (Mus musculus), sequence (P58681 whole entry, looked up): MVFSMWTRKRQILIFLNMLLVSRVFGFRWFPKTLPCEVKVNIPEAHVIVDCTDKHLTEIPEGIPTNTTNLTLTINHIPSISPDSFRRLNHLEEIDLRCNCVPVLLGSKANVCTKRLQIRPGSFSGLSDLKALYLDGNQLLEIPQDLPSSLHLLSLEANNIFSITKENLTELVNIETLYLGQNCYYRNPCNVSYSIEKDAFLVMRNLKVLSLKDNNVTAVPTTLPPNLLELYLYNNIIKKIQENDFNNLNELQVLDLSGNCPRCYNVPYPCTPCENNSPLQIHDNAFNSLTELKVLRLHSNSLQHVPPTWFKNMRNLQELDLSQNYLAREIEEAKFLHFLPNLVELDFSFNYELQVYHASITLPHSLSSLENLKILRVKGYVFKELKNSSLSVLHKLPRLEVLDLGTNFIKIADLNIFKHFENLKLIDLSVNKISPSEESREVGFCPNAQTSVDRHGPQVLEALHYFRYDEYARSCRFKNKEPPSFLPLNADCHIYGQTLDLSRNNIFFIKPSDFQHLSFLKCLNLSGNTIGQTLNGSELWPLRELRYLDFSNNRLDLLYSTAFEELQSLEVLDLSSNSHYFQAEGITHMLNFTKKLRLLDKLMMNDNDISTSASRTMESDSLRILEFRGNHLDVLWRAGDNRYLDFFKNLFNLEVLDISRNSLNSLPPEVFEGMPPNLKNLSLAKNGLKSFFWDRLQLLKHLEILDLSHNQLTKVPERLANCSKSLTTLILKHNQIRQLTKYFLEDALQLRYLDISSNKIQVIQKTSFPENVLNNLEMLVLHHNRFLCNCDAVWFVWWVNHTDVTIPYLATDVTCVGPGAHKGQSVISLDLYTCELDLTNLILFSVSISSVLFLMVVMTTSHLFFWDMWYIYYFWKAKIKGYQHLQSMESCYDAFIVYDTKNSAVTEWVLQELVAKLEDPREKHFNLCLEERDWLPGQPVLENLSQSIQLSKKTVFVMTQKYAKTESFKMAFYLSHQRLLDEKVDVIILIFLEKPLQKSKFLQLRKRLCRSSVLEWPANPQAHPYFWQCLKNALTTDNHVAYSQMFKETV
TLR7 and TLR8 (Mus musculus), sequence (P58682 whole entry, looked up): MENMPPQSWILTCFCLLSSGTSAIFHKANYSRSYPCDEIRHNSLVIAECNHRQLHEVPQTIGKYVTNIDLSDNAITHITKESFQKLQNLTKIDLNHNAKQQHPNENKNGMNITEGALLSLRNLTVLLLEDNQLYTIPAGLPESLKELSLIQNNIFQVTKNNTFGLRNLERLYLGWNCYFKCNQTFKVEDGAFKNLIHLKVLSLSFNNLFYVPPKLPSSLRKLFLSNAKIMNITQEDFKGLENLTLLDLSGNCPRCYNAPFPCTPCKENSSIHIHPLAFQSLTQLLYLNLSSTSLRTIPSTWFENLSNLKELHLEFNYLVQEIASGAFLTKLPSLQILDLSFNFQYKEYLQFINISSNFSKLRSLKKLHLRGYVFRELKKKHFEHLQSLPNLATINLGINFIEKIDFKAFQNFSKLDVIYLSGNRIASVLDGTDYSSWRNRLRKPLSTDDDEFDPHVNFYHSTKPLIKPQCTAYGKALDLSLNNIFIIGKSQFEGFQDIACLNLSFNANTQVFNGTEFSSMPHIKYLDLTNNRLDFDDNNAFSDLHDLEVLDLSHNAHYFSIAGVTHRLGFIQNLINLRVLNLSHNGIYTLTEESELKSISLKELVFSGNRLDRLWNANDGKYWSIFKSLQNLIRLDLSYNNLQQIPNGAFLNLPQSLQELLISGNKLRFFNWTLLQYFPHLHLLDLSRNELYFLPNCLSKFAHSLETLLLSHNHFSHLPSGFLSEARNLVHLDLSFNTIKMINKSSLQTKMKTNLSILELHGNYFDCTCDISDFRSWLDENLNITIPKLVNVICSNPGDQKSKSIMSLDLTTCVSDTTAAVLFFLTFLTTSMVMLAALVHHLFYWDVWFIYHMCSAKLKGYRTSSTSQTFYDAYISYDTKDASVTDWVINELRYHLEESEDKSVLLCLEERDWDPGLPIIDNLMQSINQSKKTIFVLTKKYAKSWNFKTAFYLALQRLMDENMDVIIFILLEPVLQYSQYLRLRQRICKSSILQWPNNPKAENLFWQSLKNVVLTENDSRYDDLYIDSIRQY

Regarding `COc1cc(/C=C/C(=O)CC(=O)/C=C/c2ccc(O)c(OC)c2)ccc1O` [CURCUMIN], the pIC50 (as a rule, the IC50 on a negative log10 scale, so that one unit is a factor of ten) at Toll-like receptor 4 [1] is 5.22.
Still for that read-out and setting: with `O=C(O)C(=Cc1ccccc1[N+](=O)[O-])C(=O)O` the figure was 6.28.
With `COC(=O)C(=Cc1ccccc1[N+](=O)[O-])C(=O)OC`, the inhibition result at TLR2/TLR6 (Mus musculus) is “Active”. Moreover, the inhibition result in [2], in [6] and in series [7] was “Dose-dependent effect” each time. Moreover, the pIC50 is 5.81 on Toll-like receptor 4 [3], 6.51 at Toll-like receptor 4 [1] and 6.38 on Toll-like receptor 4 [8]. The inhibition entry in [4], in series [5] and in series [9] was “inactive” in each case. The Activity result in the series with RAW264.7 is given as “Non-toxic”. Besides, the IC50 (commonly the concentration that inhibits the measured activity by half) in series [6] stood at 5920 nM.
As to `COC(=O)C(=Cc1ccc(OC)cc1)C(=O)OC`, the pIC50 at Toll-like receptor 4 [1] is 5.91.
On the same count and under the same terms, with `COC(=O)C(=Cc1ccc(F)cc1F)C(=O)OC` the figure was 6.38; with `COC(=O)C(=Cc1cccc(F)c1)C(=O)OC`, 5.60; with `COC(=O)C(=Cc1ccccc1F)C(=O)OC`, 6.48.
Same read-out and setting: for `COC(=O)C(=Cc1cccc(OC)c1)C(=O)OC` the value was 5.43; for `COC(=O)/C=C/c1ccccc1[N+](=O)[O-]`, 5.34.
Same read-out and setting: for `COC(=O)C(=Cc1ccc(C(=O)OC)cc1)C(=O)OC` the value was 5.88; for `COC(=O)C(=Cc1ccccc1OC)C(=O)OC`, 6.13.
As for `COC(=O)C(=Cc1ccccc1Cl)C(=O)OC`, the pIC50 at Toll-like receptor 4 [1] is 6.09.
Regarding `COC(=O)C(=CC1CCCCC1)C(=O)OC`, the pIC50 at Toll-like receptor 4 [1] is 4.11.
Same read-out and setting: for `O=C(O)C(=Cc1ccccc1)C(=O)O` the value was 6.03; for `COc1ccc(C=C(C(=O)O)C(=O)O)cc1`, 5.84.
On the same count and under the same terms, for `COC(=O)C(=Cc1ccccc1)C(=O)OC` the value was 6.09.
On the same count and under the same terms, for `COC(=O)C(=Cc1ccc(Cl)cc1)C(=O)OC` the value was 5.81; for `COC(=O)C(=Cc1ccc([N+](=O)[O-])cc1)C(=O)OC`, 6.09.
On to `COC(=O)C(=Cc1cccc([N+](=O)[O-])c1)C(=O)OC`, for which the pIC50 at Toll-like receptor 4 [1] is 5.67.
Still for that read-out and setting: with `COC(=O)C(=Cc1ccc(N(C)C)cc1)C(=O)OC` the figure was 5.51; with `O=C(O)C(=Cc1ccccc1F)C(=O)O`, 6.39.
Same read-out and setting: with `COC(=O)C(=Cc1ccc(OC)cc1OC)C(=O)OC` the figure was 6.09; with `COC(=O)C(=Cc1ccc(F)cc1)C(=O)OC`, 6.15.
For the compound `COC(=O)C(Cc1ccccc1[N+](=O)[O-])C(=O)OC`, on Toll-like receptor 4 [1], the negative logarithm of the IC50 (pIC50) is less than 4.00. Further, the inhibition entry in series [10], in series [11] and in [12] was “inactive” in each case.

The record behind these values is ChEMBL document CHEMBL2146360, “Selection, synthesis, and anti-inflammatory evaluation of the arylidene malonate derivatives as TLR4 signaling inhibitors” (Bioorg Med Chem, 2012).
